This sample holds only a part of the variants without activity. Some results are limits rather than exact numbers.

B1: tRNA (parent)
chain: GUUCCGUUGGCGUAAUGGUAACGCGUCUCCCUCCUAAGGAGAAGACUGCGGGUUCGAGUCCCGUACGGAACG

Variants of B1 are the subject of this data set. Nature of the data set: yeast fitness relative to wild type (ratio to wild type); higher = fitter; tRNA-Arg(CCU), competitive growth, 37 C, YPD. In a few lines:
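Changes in genotype frequencies gave Darwinian fitness relative to wild type. Frequencies were read by 100-nucleotide paired-end sequencing of gene amplicons before and after pooled Saccharomyces cerevisiae strains, carrying tRNA-Arg(CCU) gene variants at the native locus, were competed in YPD at 37°C for 24 hours in six replicates. A genotype was kept only with ≥ 100 starting reads, and estimates < 0.5 were set to 0.5.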
With G12C U19A C27G C62A, the yeast fitness was no more than 0.5.

On to U13G C33U G41C, for which the yeast fitness was 0.581.

With U13G G41U C66G, the yeast fitness was no more than 0.5.

Take G12C A14U C29U: the yeast fitness was no more than 0.5.

Turning to U13C C22U C30U, the yeast fitness was no more than 0.5.

For the variant G12C C66A, the yeast fitness was 0.676.

In the case of U13A A20G A42G C46U, the yeast fitness was no more than 0.5.

With G12C A43G, the yeast fitness is 0.694.

As for G12C A43C, the yeast fitness worked out at 0.825.

Regarding G12U A36G, the yeast fitness was 0.758.

For the variant G12C U32G C33G G68C, the yeast fitness is no more than 0.5.

As for U13C U47C U64G G68C, the yeast fitness was no more than 0.5.

For the variant G12A U13G G67A, the yeast fitness was no more than 0.5.

U13C A14G A42C C61G C62U: the yeast fitness was no more than 0.5.

With G12C G58A C62U A69C, the yeast fitness came to 0.699.

Take G12C C55G: the yeast fitness came to 0.608.

For the variant G12C C22U U54C, the yeast fitness came out at 0.683.

In the case of U13A C29U A43G U54A U59C C61A, the yeast fitness is no more than 0.5.

Turning to U13A A14C A21C G25A C61A, the yeast fitness was no more than 0.5.

Regarding U13C G17A C22A G25A, the yeast fitness was no more than 0.5.

Take U13C A14U C61A: the yeast fitness is no more than 0.5.

On to G12C G25C C66G, for which the yeast fitness was no more than 0.5.

With U13G C30U C55A, the yeast fitness was no more than 0.5.

G12C C34A G58C A65U A69C: the yeast fitness is no more than 0.5.

As for U13G G18A A20U C31G, the yeast fitness is 0.566.

Regarding U13A C22G C27G C31G C61G A69U, the yeast fitness was no more than 0.5.

In the case of G12C C29G, the yeast fitness turned out to be 0.58.

Regarding U13C C33G A40G U59A, the yeast fitness is no more than 0.5.

Consider U13A C27G G52A U53C G63C, for which the yeast fitness is no more than 0.5.

As for U13A C22G G25C C27U C30G A36G C55A A69U, the yeast fitness was no more than 0.5.

For the variant U13C C29G A36G G41A, the yeast fitness was no more than 0.5.

With G12A U47C C49A A57U, the yeast fitness was determined as 0.53.

For the variant G12C A42G A45G, the yeast fitness was 0.627.

In the case of U13C A15C A20G C22U G25A C27G C30A A57C, the yeast fitness was determined as 0.542.

On to G12A G25C C30G, for which the yeast fitness was no more than 0.5.

In the case of U13G C27A C30A G63C, the yeast fitness turned out to be 0.537.

Turning to G12C C22G C55U, the yeast fitness is 0.581.

For U13A U19C A20U C29G C33G A37G C49U C66U, the yeast fitness was found to be 0.601.

With U13C A15C G48A, the yeast fitness was no more than 0.5.

Regarding G12C U16A C24G G58C C61G, the yeast fitness is no more than 0.5.

Regarding G12C U32G C33G G58A, the yeast fitness is no more than 0.5.

As for U13A A14C C22A, the yeast fitness is no more than 0.5.

In the case of G12A G44C G50A, the yeast fitness stood at 0.608.

On to U13A A37G, for which the yeast fitness came out at 0.714.

For U13G A21U C22G U35A A65G A70C, the yeast fitness is no more than 0.5.

For the variant G12C G23C A42U G44C U54A, the yeast fitness is no more than 0.5.

Turning to G12A G52A G68A, the yeast fitness is no more than 0.5.

As to U13A G52A, the yeast fitness turned out to be 0.643.

With G12C U19G A20C A21C C31U C61A, the yeast fitness was no more than 0.5.

Take G12A U13C C49U: the yeast fitness was 0.674.

Turning to U13A A15C U54G C66G G67C, the yeast fitness is no more than 0.5.

G12C C33U A42C: the yeast fitness was no more than 0.5.

G12C C30U A70U: the yeast fitness is no more than 0.5.

Regarding U13A G18C A20C C24U C30U A40C G68C, the yeast fitness was no more than 0.5.

As for G12C A20C G48A, the yeast fitness worked out at 0.749.

U13C C46G: the yeast fitness is 0.97.

Turning to U13G, the yeast fitness was found to be 1.03.

As for U13C, the yeast fitness is 1.01.

On to U13A, for which the yeast fitness was 0.993.

Take U13C U35C G48A C60A: the yeast fitness is no more than 0.5.

U13G A42C: the yeast fitness was 1.

G12C A20G C46G: the yeast fitness was found to be 0.548.

In the case of U13C A21C C31U, the yeast fitness was no more than 0.5.

Regarding G12C G38A, the yeast fitness turned out to be 0.687.

For the variant U13A A40U C55U, the yeast fitness was 0.681.

For the variant G12C C24U C49U C55U G68C, the yeast fitness was no more than 0.5.

Turning to U13G C22U A45U U59C, the yeast fitness amounted to 0.54.

With U13C G17A U47C A65G, the yeast fitness is no more than 0.5.

Take G12C U16A A21C: the yeast fitness is no more than 0.5.

As to G12A U19C A21C, the yeast fitness is 0.685.

In the case of G12A U19C A21U, the yeast fitness was determined as 0.905.

Take G12A U13C U16A U19G G23A G58A G68A: the yeast fitness is no more than 0.5.

On to U13G A42U C55U C62G A70C, for which the yeast fitness turned out to be 0.525.

Turning to U13C A43U C46G, the yeast fitness was no more than 0.5.

On to U13G U19A C27G, for which the yeast fitness amounted to 0.626.

Take U13C U47C: the yeast fitness turned out to be 0.905.

As for G12C U16A C60G C61U G68A, the yeast fitness is no more than 0.5.

Consider G12C C27G G56C, for which the yeast fitness was no more than 0.5.

Consider U13C C22U A45C G48C, for which the yeast fitness is no more than 0.5.

G12C A43U A70C: the yeast fitness came to 0.521.

In the case of U13A C30U C55G G58C G67U, the yeast fitness is no more than 0.5.

Consider G12A G41U, for which the yeast fitness was 0.819.

For G12C G18C A45G, the yeast fitness is no more than 0.5.

For the variant U13C A57G, the yeast fitness amounted to 0.919.

On to G12A G58C, for which the yeast fitness came out at 0.935.

Regarding U13C C29U C55U, the yeast fitness was no more than 0.5.

As for U13A C27U C55G, the yeast fitness is no more than 0.5.

As for G12C U26A C33A C34G A69G, the yeast fitness was no more than 0.5.

Consider U13A C24G G25A G39C A40C G51C A69U A70C, for which the yeast fitness was no more than 0.5.

Consider U13A A21G, for which the yeast fitness was found to be 1.04.

Consider U13C A42U U54C A65C, for which the yeast fitness is no more than 0.5.

As for U13G A40C C49G U53A, the yeast fitness was no more than 0.5.

For the variant U13G C61A G67A, the yeast fitness is no more than 0.5.

For U13A G23C C27G U53C C61A, the yeast fitness came to 0.509.

Consider G12A G41C A45C G68A, for which the yeast fitness was no more than 0.5.

G12A U13A A37G A40G U59A: the yeast fitness is no more than 0.5.

As for U13A C55U A65C, the yeast fitness came out at 0.596.

As for U13A C22U, the yeast fitness worked out at 0.859.

In the case of U13C A15C C46G A69C, the yeast fitness was no more than 0.5.

As for U13C G48C C49U, the yeast fitness is 0.772.

In the case of U13C G25C C27G, the yeast fitness amounted to 0.539.

For the variant U13C G23A, the yeast fitness was found to be 0.759.

Consider G12A G52A U59A A69C A70C, for which the yeast fitness was no more than 0.5.

For G12C G18C G25A C66U, the yeast fitness is no more than 0.5.

As for G12C G63C, the yeast fitness was 0.699.

G12C C27A G38A: the yeast fitness is 0.584.

Take U13C G25C U28G G58A C60G: the yeast fitness was 0.622.

Regarding G12C G18C U35A G39A U53A, the yeast fitness is no more than 0.5.

In the case of G12C A20C G58C A70U, the yeast fitness was no more than 0.5.

U13C C27U: the yeast fitness amounted to 0.878.

Regarding U13A G23C C27G C49U U53C C61A G68A, the yeast fitness was no more than 0.5.

With G12A G39C C46A, the yeast fitness turned out to be 0.554.

With U13A C31A G44A A65G A70U, the yeast fitness was no more than 0.5.

With G12C G18C G67U, the yeast fitness was no more than 0.5.

With U13A A14U C49A, the yeast fitness is no more than 0.5.

As to G12C A45U C62G A65G, the yeast fitness amounted to 0.604.

On to U13C A40C, for which the yeast fitness is 0.882.

For G12C A40C A42U C49G C66G, the yeast fitness is no more than 0.5.

As for U13G C29U C33U G63A, the yeast fitness is no more than 0.5.

Consider G12C C29U A42U U47C C62U, for which the yeast fitness was no more than 0.5.

As for U13A C27U C61A, the yeast fitness came out at 0.619.

U13G G18C C30U C33G A65C A70G: the yeast fitness is no more than 0.5.

As for U13A A45C C49A A65U, the yeast fitness was no more than 0.5.

For the variant G12C C22U A40C G52C G67A, the yeast fitness is no more than 0.5.

As to U13A A15G U16G A57G C61A, the yeast fitness was no more than 0.5.

As to U13C U16G C49G, the yeast fitness was determined as 0.617.

On to U13C A14G C24A U32G A37C U64A, for which the yeast fitness is 0.646.

Consider G12C A21U G50C A70C, for which the yeast fitness was no more than 0.5.

As for G12C C60A, the yeast fitness was 0.588.

Turning to U13A U28C, the yeast fitness came out at 0.992.

Take U13A C22G G25C C27U C30G A57C A69U: the yeast fitness is no more than 0.5.

As for U13C U26G U35C G63A A70G, the yeast fitness is no more than 0.5.

Turning to U13A C29G C30G C49A G56C C61U, the yeast fitness was found to be 0.635.

As to U13G G56A, the yeast fitness turned out to be 1.06.

As to G12C A45U A70U, the yeast fitness was 0.564.

For G12C A20U A21G C22G G50A C61A, the yeast fitness is no more than 0.5.

Regarding U13A C27U G50U, the yeast fitness was found to be 0.674.

With U13A C46U G67C, the yeast fitness was 0.53.

For U13C C29G A65U A70U, the yeast fitness is 0.588.

Take G12C G44C C66U: the yeast fitness amounted to 0.573.

Take U13G G41C: the yeast fitness was 0.782.

Take G12A G63A: the yeast fitness was 0.897.

U13A U28C U32A: the yeast fitness was 0.698.

Regarding U13A A15C A45G C55U C61G A69C, the yeast fitness was no more than 0.5.

For U13A C33U, the yeast fitness worked out at 0.754.

As for U13A A14U C22G A37G G41A, the yeast fitness was no more than 0.5.

Take G12C G17A A20U C34A A42C G48A C62U: the yeast fitness is no more than 0.5.

On to U13A A21C U35C G39A A42C A43G C46U, for which the yeast fitness was 0.63.

In the case of U13G A14U U16A G17U, the yeast fitness was no more than 0.5.

With U13C G23C C30G A65C, the yeast fitness was no more than 0.5.

Consider U13C C66U, for which the yeast fitness was determined as 0.932.

For the variant U13A A14G C66U G68C, the yeast fitness is no more than 0.5.

With G12C U13C U26A C33A C34G, the yeast fitness is no more than 0.5.

For the variant G12A U13A A65C, the yeast fitness is no more than 0.5.

For U13C U32C A40G, the yeast fitness was no more than 0.5.

Regarding G12A G39C, the yeast fitness amounted to 0.896.

For G12C C60U A70C, the yeast fitness was no more than 0.5.

With U13C C49G C61G, the yeast fitness is no more than 0.5.

G12C C34U G44A G52A: the yeast fitness is no more than 0.5.

Consider G12C U13C A20C C24G G39C G68C, for which the yeast fitness worked out at 0.511.

Take U13C U47C C62U C66U: the yeast fitness was no more than 0.5.

G12C A20C C31G A65G: the yeast fitness was 0.527.

Consider G12C A20C C31G, for which the yeast fitness came to 0.596.

Regarding U13G C22U C30A, the yeast fitness was 0.598.

Regarding U13A C22G G25C C27U C30G C55A, the yeast fitness was no more than 0.5.

Turning to G12C A15U C24A G48C C61U, the yeast fitness was no more than 0.5.

With U13A A45G, the yeast fitness is 0.92.

Source of the values: the RNAGym collection of RNA variant scans (doi:10.1126/science.aae0568).
